Results published in paper PMC7591087 (Drug Design, Development and Therapy, 2020).
Like-named read-outs stand apart in the source and are kept apart here.

How the values were obtained:
[1] = once-daily oral administration; cited from earlier work
[2] = Steady-state pharmacokinetics; format: in vivo; conditions: human, plasma, oral
Method in brief: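 Crossover design in healthy males: 5 mg, 30 mg, or both test compounds orally once daily for 7 days, fasted, with 7-day washouts. A validated LC-MS/MS assay measured parent drugs and metabolites, and steady-state Tmax was taken directly from observed data. Analysis covered 34 completers.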

[3] = Safety and tolerability assessment; format: in vivo, human
Method in brief: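 Healthy males in a randomized, open-label, six-sequence, three-period crossover took one test compound at 5 mg, another at 30 mg, or both together, orally once daily for 7 days with 150 mL water while fasted, with 7-day washouts. Investigators monitored vital signs, physical exam, clinical labs, 12-lead ECG and adverse events, coding events with MedDRA 19.0. Analysis covered 35 subjects dosed at least once.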

CYP enzyme = conditions: in vivo; cited from earlier work
[4] = repeated once-daily administrations in healthy subjects, NCT00961025; cited from earlier work
CYP enzymes = conditions: in vitro studies; cited from earlier work
[5] = number of subjects who reported ADRs (the number of ADRs), N=35

Tmax [2] | Tmax ([2]; 30 mg) | Tmax ([2]; 5 mg) | SMILES | Tmax [1] | number of AEs reported ([3]; all adverse events after each treatment, 35 subjects) | ADR: Amylase increased [3, 5] | CYP enzyme induction or inhibition (CYP enzyme) | terminal half-life (t1/2) [4] | time to reach a maximum plasma concentration (Tmax) [4] | induction or inhibition of CYP enzymes (CYP enzymes) | ADR: Diarrhoea [3, 5] | ADR: Dyspepsia [3, 5] | ADR: Headache [3, 5] | ADR: Lip blister [3, 5] | ADR: Muscle twitching [3, 5] | ADR: Musculoskeletal stiffness [3, 5] | ADR: Oropharyngeal swelling [3, 5] | ADR: Vomiting [3, 5]
3 h | 2 h | – | CCc1ccc(CCOc2ccc(CC3SC(=O)NC3=O)cc2)nc1 (stereo not drawn) [Pioglitazone] | about 2 hours | 3 AEs | 1 (1) | No clinically significant CYP enzyme induction or inhibition | – | – | – | – | – | – | – | – | – | – | –
– | – | 4.5 h | CC(C)(C)OC[C@@H]1C(=O)NCCN1C(=O)C[C@H](N)Cc1cc(F)c(F)cc1F [Evogliptin] | – | – | – | – | 33 to 39 h | 4 to 5 h | does not induce or inhibit CYP enzymes | 1 (1) | 1 (1) | 1 (1) | 1 (1) | 1 (1) | 1 (1) | 1 (1) | 1 (1)
